# In publication PMC10913580 (Nature chemistry, 2023):
# Assays:
# [1] = tested on: ternary complex between CRBN and off-target ZFP91; assay: NanoBRET ternary complex formation assay; type: cell-based; settings: U2OS cells expressing ZFP91-NLuc and HaloTag-CRBN, 1 μM dose
# Procedure, shortened: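 U2OS stably expressing ZFP91–NLuc, transfected with HaloTag–CRBN plasmid (2 μg per 100,000 cells). After 14 h, plated at 3,000 cells/well in phenol-red-free Opti-MEM with 4% FBS. NanoBRET 618 ligand 100 nM final, 18 h; no-ligand control wells. Compound 1 μM final, 15 min; furimazine 10 μM final, 5 min. mBU = (618/460 nm emission) × 1,000, minus no-ligand control.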
# [2] = tested on: ZF degrons fused to eGFP in U2OS cells; assay: Automated imaging assay for degradation of ZF degron-tagged eGFP; type: cell-based; settings: 14 stable U2OS ZF reporter cell lines, 24 h, dosing range 4.3 nM to 6 μM
# Procedure, shortened: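 U2OS lines stably carrying lentiviral Cilantro 2 reporters (ZF degron–eGFP plus untagged mCherry) under 1 μg ml−1 puromycin. 3,000 cells/well seeded onto compound-preprinted plates; 24 h. PBS wash, 4% paraformaldehyde fix, nuclear stain, eGFP/mCherry imaging. Per-cell eGFP normalized to mCherry, well means to DMSO wells; 1 minus value gives degradation fraction, summed across doses as degradation score. Z′ from controls.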
# ZFP91 [3] = target: T1, ZFP91 (Homo sapiens, UniProt Q96JP5+Q96SW2); assay: Immunoblot of endogenous ZFP91 in Jurkat cells; type: cell-based
# Procedure, shortened: (§1)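 Cells grown in RPMI 1640 with 10% FBS, then compound-treated. Lysis in ice-cold M-PER with protease and phosphatase inhibitors. 20–50 μg protein run on 4–12% Bis-Tris gels and transferred to nitrocellulose. Probed with anti-ZFP91 or anti-IKZF3 primary antibodies (1:1,000), then fluorescent secondaries (1:3,000).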
# SALL4 = SALL4 (Homo sapiens, UniProt Q96SW2+Q9UJQ4); assay: Global proteomic analysis of KELLY cells treated with PROTACs; type: cell-based; settings: 100 nM
# Procedure, shortened: (§2)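 Cells were dosed with test compound at 0.1 μM or with DMSO for 5 h, then washed in PBS and snap-frozen. Lysis was in 8 M urea, 50 mM NaCl, 50 mM EPPS pH 8.5 with protease and phosphatase inhibitors, with bead beating. Digestion used LysC (1:50, 12 h, room temperature), then trypsin (1:50, 6 h, 37 °C). Label-free LC-MS followed; abundances were scaled and statistics run with limma.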
# ALK = ALK (Homo sapiens, UniProt P06748+Q96SW2+Q9UM73); assay: Global proteomic analysis of SU-DHL-1 cells treated with PROTACs; type: cell-based; settings: 0.1 μM, 5 h
# Procedure, shortened: as §2
# ZFP91 [4] = target: T1, ZFP91; assay: Immunoblot of endogenous ZFP91 in SU-DHL-1 cells; type: cell-based
# Procedure, shortened: as §1
# ZFP91 [5] = target: T1, ZFP91; assay: Immunoblot of endogenous ZFP91 in H2228 cells; type: cell-based
# Procedure, shortened: as §1
# ZFP91 and IKZF3 = assay: Immunoblot of endogenous ZFP91 and IKZF3 in MM1.S cells; type: cell-based
# Procedure, shortened: as §1
# [6] = tested on: ZF proteins and other off-targets in MOLT4 and KELLY cells; assay: MS-based global proteomics of MOLT4 and KELLY cells treated with imide analogues; type: cell-based, human; settings: 1 μM, 5 h
# Procedure, shortened: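 MOLT4 or Kelly cells given 1 μM compound or DMSO, 5 h. PBS-washed pellets snap-frozen, lysed in 8 M urea, 50 mM NaCl, 50 mM EPPS pH 8.5 with inhibitors by bead beating; Bradford quantitation. 50 μg protein reduced, alkylated, methanol/chloroform precipitated; LysC (1:50, 12 h, room temperature) then trypsin (1:50, 6 h, 37 °C). C18-desalted, LC–MS. Abundances scaled; limma statistics.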
structure (smiles),measurement,setting,value
N#Cc1ccc(O[C@H]2CC[C@H](NC(=O)c3ccc(N4CCC(CN5CCN(c6cc7c(cc6F)C(=O)N(C6CCC(=O)NC6=O)C7=O)CC5)CC4)nn3)CC2)cc1Cl (some centres unmarked) [ARV110],"BRET signal, ternary complex formation between CRBN and ZFP91",[1],reduced ternary complex formation with off-target ZFP91
Cc1cc(Nc2ncc(Cl)c(Nc3ccccc3S(=O)(=O)C(C)C)n2)c(OC(C)C)cc1C1CCN(CC(=O)NCCNc2cccc3c2C(=O)N(C2CCC(=O)NC2=O)C3=O)CC1 (centres unmarked) [MS4078],degradation of ZF degron-tagged eGFP (off-target ZF degradation),[2],had a high level of off-target ZF degradation
same,off-target degradation of endogenous ZFP91 (immunoblot),ZFP91 [3],off-target degradation of endogenous ZF protein ZFP91
same,degradation of SALL4 (global proteomics),SALL4,induced degradation of SALL4
same,degradation of ALK (global proteomics),ALK,induced degradation of ALK
same,off-target degradation of endogenous ZFP91 (immunoblot),ZFP91 [4],off-target degradation of endogenous ZF proteins ZFP91
same,off-target degradation of endogenous ZFP91 (immunoblot),ZFP91 [5],off-target degradation of endogenous ZF proteins ZFP91
"Nc1ccc2c(c1)C(=O)N(C1CCC(=O)NC1=O)C2=O (centres unmarked) [compound 8, 5-aminothalidomide]",degradation of endogenous ZFP91 and IKZF3 (immunoblot),ZFP91 and IKZF3,decrease in overall degradation potency as compared to pomalidomide
CC[C@H](C(=O)N1CCCC[C@H]1C(=O)O[C@H](CCc1ccc(OC)c(OC)c1)c1ccccc1OCC(=O)NCCCCCCOc1cccc2c1C(=O)N(C1CCC(=O)NC1=O)C2=O)c1cc(OC)c(OC)c(OC)c1 (some centres unmarked) [dTAG-13],off-target degradation of endogenous ZFP91 (immunoblot),ZFP91 [3],off-target degradation of endogenous ZF protein ZFP91
Nc1cccc2c1C(=O)N(C1CCC(=O)NC1=O)C2=O (centres unmarked) [pomalidomide],degradation of ZF degron-tagged eGFP (off-target ZF degradation),[2],degraded all 12 ZF degrons that are sensitive to it in a dose-dependent manner
same,degradation of ZF proteins and other off-targets (global proteomics),[6],triggered the degradation of several ZF proteins
